Measurements reported in ChEMBL document CHEMBL1212894, “Non-peptide macrocyclic histone deacetylase inhibitors derived from tricyclic ketolide skeleton” (J Med Chem, 2010).
Values after ≈ are worked out from the molar mass of the structure shown. Active and inactive are the calls of the source. The rule behind the calls is not given here.

Legend:
Leishmania donovani [1] = assay: Antileishmanial activity against Leishmania donovani promastigotes after 72 hrs by alamar blue assay; format: functional, organism-based
[2] = Selectivity index, ratio of IC50 for african green monkey (Cercopithecus aethiops) Vero cells to IC50 for Plasmodium falciparum W2
Histone deacetylase [3] = target: T1, Histone deacetylase (Plasmodium falciparum, UniProt Q9XYC7); assay: Inhibition of Plasmodium falciparum HDAC1
T1 sequence (Q9XYC7 whole entry): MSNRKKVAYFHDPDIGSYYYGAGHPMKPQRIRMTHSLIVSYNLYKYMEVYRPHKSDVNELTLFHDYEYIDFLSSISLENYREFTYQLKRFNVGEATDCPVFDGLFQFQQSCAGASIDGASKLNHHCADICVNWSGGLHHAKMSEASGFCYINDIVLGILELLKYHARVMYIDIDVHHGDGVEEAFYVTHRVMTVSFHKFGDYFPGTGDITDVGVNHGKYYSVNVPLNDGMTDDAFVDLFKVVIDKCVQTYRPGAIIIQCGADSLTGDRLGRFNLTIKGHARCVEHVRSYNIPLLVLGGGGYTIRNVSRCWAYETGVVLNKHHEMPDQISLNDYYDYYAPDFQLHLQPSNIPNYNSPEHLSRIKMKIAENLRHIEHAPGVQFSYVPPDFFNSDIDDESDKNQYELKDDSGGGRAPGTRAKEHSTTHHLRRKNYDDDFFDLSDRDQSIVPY

[4] = Antiproliferative activity against human Hs1.Lu cells after 72 hrs by MTS assay; format: cell-based
Plasmodium falciparum [5] = assay: Antimalarial activity against Plasmodium falciparum W2 after 72 hrs by alamar blue assay; format: functional, organism-based; conditions: W2, 72 h
DU-145 = assay: Antiproliferative activity against human DU145 cells after 72 hrs by MTS assay; format: functional
How it was run: (§1)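 Cells kept at 37 °C, 5% CO₂ in recommended media; seeded in 96-well plates the day before, grown at least 24 h, then dosed 72 h with compounds diluted from 1000X DMSO stocks to give 0.1% DMSO final. MTS reagent added for 2 h; absorbance read at 490 nm; EC50 is concentration giving 50% loss of viability.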

[6] = Selectivity index, ratio of IC50 for african green monkey (Cercopithecus aethiops) Vero cells to IC50 for Plasmodium falciparum D6
MCF7 = assay: Antiproliferative activity against human MCF7 cells after 72 hrs by MTS assay; format: functional; how it was run: as §1
Plasmodium falciparum [7] = assay: Antimalarial activity against Plasmodium falciparum D6 after 72 hrs by alamar blue assay; format: functional, organism-based; conditions: D6, 72 h
A549 = assay: Antiproliferative activity against human A549 cells after 72 hrs by MTS assay; format: functional; how it was run: as §1
Histone deacetylase 8 = target: T2, Histone deacetylase 8 (Homo sapiens, UniProt Q9BY41); assay: Inhibition of HDAC8
T2 sequence (Q9BY41 whole entry): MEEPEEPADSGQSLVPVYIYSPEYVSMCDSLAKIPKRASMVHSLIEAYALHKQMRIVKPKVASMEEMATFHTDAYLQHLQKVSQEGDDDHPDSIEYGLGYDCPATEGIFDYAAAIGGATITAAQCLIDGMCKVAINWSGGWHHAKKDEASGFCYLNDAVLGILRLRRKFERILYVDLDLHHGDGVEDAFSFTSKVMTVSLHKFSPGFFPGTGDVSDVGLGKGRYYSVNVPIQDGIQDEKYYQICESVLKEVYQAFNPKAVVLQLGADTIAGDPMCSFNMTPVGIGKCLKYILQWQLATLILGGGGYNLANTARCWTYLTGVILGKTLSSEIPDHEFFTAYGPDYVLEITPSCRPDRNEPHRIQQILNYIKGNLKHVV

[8] = target: T3, Protein deacetylase HDAC6 (Homo sapiens, UniProt Q9UBN7); assay: Inhibition of HDAC6
T3 sequence (Q9UBN7 whole entry): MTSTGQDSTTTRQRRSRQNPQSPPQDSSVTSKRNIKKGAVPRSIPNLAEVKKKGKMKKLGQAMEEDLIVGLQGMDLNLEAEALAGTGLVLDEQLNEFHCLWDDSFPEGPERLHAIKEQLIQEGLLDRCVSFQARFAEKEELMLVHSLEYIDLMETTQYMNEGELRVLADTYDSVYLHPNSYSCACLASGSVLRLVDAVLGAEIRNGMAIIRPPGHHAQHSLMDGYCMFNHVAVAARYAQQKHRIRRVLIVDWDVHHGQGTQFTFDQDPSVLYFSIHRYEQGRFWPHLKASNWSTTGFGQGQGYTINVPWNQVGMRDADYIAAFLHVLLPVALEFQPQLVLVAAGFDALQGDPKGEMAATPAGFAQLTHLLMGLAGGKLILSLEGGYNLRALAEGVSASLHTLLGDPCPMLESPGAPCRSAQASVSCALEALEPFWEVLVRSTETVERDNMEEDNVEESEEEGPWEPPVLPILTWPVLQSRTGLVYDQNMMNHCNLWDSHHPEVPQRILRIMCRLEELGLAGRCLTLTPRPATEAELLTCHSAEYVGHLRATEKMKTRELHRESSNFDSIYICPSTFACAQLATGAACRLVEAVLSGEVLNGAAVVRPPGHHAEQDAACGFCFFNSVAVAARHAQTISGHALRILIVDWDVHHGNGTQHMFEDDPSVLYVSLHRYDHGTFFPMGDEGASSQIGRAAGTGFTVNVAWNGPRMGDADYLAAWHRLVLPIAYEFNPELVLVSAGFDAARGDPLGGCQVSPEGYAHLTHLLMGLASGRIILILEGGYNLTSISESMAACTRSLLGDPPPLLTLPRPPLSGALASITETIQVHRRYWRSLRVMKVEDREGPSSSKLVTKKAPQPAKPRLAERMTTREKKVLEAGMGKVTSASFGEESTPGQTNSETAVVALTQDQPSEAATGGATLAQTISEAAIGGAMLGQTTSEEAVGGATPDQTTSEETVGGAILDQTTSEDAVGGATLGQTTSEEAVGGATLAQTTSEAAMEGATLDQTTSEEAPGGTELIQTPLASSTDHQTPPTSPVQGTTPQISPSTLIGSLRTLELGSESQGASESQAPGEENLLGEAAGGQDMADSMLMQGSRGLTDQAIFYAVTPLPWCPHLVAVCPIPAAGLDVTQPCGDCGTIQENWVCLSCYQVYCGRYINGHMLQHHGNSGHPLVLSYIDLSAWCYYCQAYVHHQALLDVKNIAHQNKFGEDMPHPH

[9] = Selectivity ratio IC50 for HDAC8 to IC50 for HDAC in human HeLa cells nuclear extract; format: cell-based; design: reference not given here
Histone deacetylase [10] = assay: Inhibition of HDAC in human HeLa cell nuclear extracts; format: protein assay
Leishmania donovani [11] = tested on: Leishmania donovani
[12] = Leishmania donovani, 72 h, read-out: IC50

SMILES	IC90 (Leishmania donovani [1]; Leishmania donovani, 72 h)	IC50 (Leishmania donovani [1]; [12])	selectivity ratio ([2]; Vero cells)	IC50 (Histone deacetylase [3])	Activity [4]	IC50 (Plasmodium falciparum [5])	Activity (DU-145)	selectivity ratio ([6]; Vero cells)	Activity (MCF7)	IC50 (Plasmodium falciparum [7])	Activity (A549)	IC50 (Histone deacetylase 8)	IC50 [8]	Ratio IC50 [9]	IC50 (Histone deacetylase [10])	selectivity ratio ([2]; vero)	selectivity ratio ([6]; vero)	IC50 (Leishmania donovani [1])	IC90 (Leishmania donovani [11])
C[C@@H]1[C@H](O)[C@@H](C)/C=C/C=C/C=C/C=C/C=C/C=C/C=C/[C@H](O[C@@H]2O[C@H](C)[C@@H](O)[C@H](N)[C@@H]2O)C[C@@H]2O[C@](O)(C[C@@H](O)C[C@@H](O)[C@H](O)CC[C@@H](O)C[C@@H](O)CC(=O)O[C@H]1C)C[C@H](O)[C@H]2C(=O)O [AMPHOTERICIN B]	0.395 µg/mL (≈ 0.427 µM)	0.079 µg/mL (≈ 0.0855 µM)																	
CC[C@H]1OC(=O)[C@H](C)C(=O)[C@H](C)[C@@H](O[C@@H]2O[C@H](C)C[C@H](N(C)Cc3ccc(-c4cn(CCCCCCCCC(=O)NO)nn4)cc3)[C@H]2O)[C@](C)(OC)C[C@@H](C)C2=NCCN3C(=O)O[C@@]1(C)[C@H]3[C@H]2C	32.3 µg/mL (≈ 33.9 µM)	14.9 µg/mL (≈ 15.6 µM)	> 3.5	290 nM	> 10 µM	1.38 µg/mL (≈ 1.45 µM)	3.89 µM	> 3.7	2.56 µM	1.3 µg/mL (≈ 1.36 µM)	2.48 µM	2860 nM	1920 nM	17.5	163.6 nM				
CC[C@H]1OC(=O)[C@H](C)C(=O)[C@H](C)[C@@H](O[C@@H]2O[C@H](C)C[C@H](N(C)Cc3ccc(-c4cn(CCCCCCCCCC(=O)NO)nn4)cc3)[C@H]2O)[C@](C)(OC)C[C@@H](C)C2=NCCN3C(=O)O[C@@]1(C)[C@H]3[C@H]2C	23.7 µg/mL (≈ 24.5 µM)	4.8 µg/mL (≈ 4.97 µM)		304 nM	> 10 µM	0.897 µg/mL (≈ 0.928 µM)	4.83 µM		3.68 µM	1.19 µg/mL (≈ 1.24 µM)	2.81 µM	4560 nM	3200 nM	21.9	208.2 nM	> 5.3	> 4		
C[C@@H]1CC[C@H]2[C@@H](C)C(=O)O[C@@H]3O[C@@]4(C)CC[C@@H]1[C@]32OO4 [ARTEMISININ]										0.0066 µg/mL (≈ 0.0234 µM)									
CC[C@H]1OC(=O)[C@H](C)C(=O)[C@H](C)[C@@H](O[C@@H]2O[C@H](C)C[C@H](N(C)Cc3ccc(-c4cn(CCCCCCCC(=O)NO)nn4)cc3)[C@H]2O)[C@](C)(OC)C[C@@H](C)C2=NCCN3C(=O)O[C@@]1(C)[C@H]3[C@H]2C	35.8 µg/mL (≈ 38.2 µM)	19.7 µg/mL (≈ 21 µM)		40 nM	> 10 µM	1.47 µg/mL (≈ 1.57 µM)	3.7 µM		1.35 µM	1.32 µg/mL (≈ 1.4 µM)	1.64 µM	580 nM	1710 nM		104.2 nM	> 3.3	> 3.6		
CC[C@H]1OC(=O)[C@H](C)C(=O)[C@H](C)[C@@H](O[C@@H]2O[C@H](C)C[C@H](N(C)Cc3ccc(-c4cn(CCCCCCC(=O)NO)nn4)cc3)[C@H]2O)[C@](C)(OC)C[C@@H](C)C2=NCCN3C(=O)O[C@@]1(C)[C@H]3[C@H]2C				10 nM	> 10 µM	0.133 µg/mL (≈ 0.144 µM)	0.82 µM		0.75 µM	0.137 µg/mL (≈ 0.148 µM)	0.66 µM	545 nM	729 nM	529	1.03 nM	> 36	> 35	Not Active	inactive
CC[C@H]1OC(=O)[C@H](C)C(=O)[C@H](C)[C@@H](O[C@@H]2O[C@H](C)C[C@H](N(C)Cc3ccc(-c4cn(CCCCCC(=O)NO)nn4)cc3)[C@H]2O)[C@](C)(OC)C[C@@H](C)C2=NCCN3C(=O)O[C@@]1(C)[C@H]3[C@H]2C				36 nM	> 10 µM	1.79 µg/mL (≈ 1.97 µM)	1.64 µM		1.26 µM	0.897 µg/mL (≈ 0.986 µM)	1.17 µM	796 nM	1180 nM	102	7.77 nM	> 2.68	> 5.3	Not Active	inactive
N=C(N)c1ccc(OCCCCCOc2ccc(C(=N)N)cc2)cc1 [PENTAMIDINE]	2.45 µg/mL (≈ 7.2 µM)	1.17 µg/mL (≈ 3.44 µM)																	
O=C(CCCCCCC(=O)Nc1ccccc1)NO [VORINOSTAT]	51.7 µg/mL (≈ 196 µM)																		
